Source: PubChem BioAssay
TPT1 inh – C. albicans TPT1 enzyme inhibition. recombinant caTPT1, FP RNA substrate dephosphorylation. inhibition, % at 5 µM. 300,000 tested, 0.81% active. AID 1962;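 active = inhibition above the mean of all tested compounds plus 3 SD, set per screening campaign, cut at about 24% in these data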
IDE act – boosts human insulin-degrading enzyme activity in HEK cells; P14735; FAbeta-B cleavage, fluorescence polarization; 0% vehicle, 100% cell-free pure enzyme wells; activation, % at 5.96 µM; 340,000 tested, 0.073% active; AID 493087;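 active = activation above the mean of all tested compounds plus 3 SD, set per screening campaign, cut at about 17% in these data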
Rpn11 inh – inhibitors of human proteasome Rpn11; human 26S proteasome, Ub4-pepOG fluorescence polarization; 20S core pre-blocked with epoxomicin; calls only at 20 µM; 360,000 tested, 0.59% active; AID 588493;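 active = inhibition at 20 µM, scaled to each plate's controls, above about 33%, limit read from the data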
Target sequence (O00487 whole entry, looked up): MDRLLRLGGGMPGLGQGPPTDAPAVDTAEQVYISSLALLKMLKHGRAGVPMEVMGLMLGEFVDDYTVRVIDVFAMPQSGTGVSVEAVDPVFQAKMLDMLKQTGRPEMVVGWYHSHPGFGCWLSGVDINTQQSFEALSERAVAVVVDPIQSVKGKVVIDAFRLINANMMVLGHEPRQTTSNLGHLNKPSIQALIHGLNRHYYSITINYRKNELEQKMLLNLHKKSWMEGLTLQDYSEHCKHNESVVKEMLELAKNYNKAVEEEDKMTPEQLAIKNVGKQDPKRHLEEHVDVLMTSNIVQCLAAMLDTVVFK
IDE inh – inhibits human insulin-degrading enzyme in HEK cells; P14735; FAbetaB cleavage, fluorescence polarization; inhibition, % at 5.59 µM; 320,000 tested, 0.41% active;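 active = percent inhibition above the average of all tested compounds plus 3 SD, set per screening campaign, cut at about 16% in these data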;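 note: IDE supplied by intact live HEK cells; FP after avidin binding of uncleaved biotin substrate so inhibition keeps polarization high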
CSN deneddyl inh – blocks human CSN-mediated cullin deneddylation. Q92905. Purified CSN, SCF-Nedd8-OG deneddylation, fluorescence polarization. inhibition, % at 12.5 µM. 360,000 tested, 0.38% active. AID 651999;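 active = pattern-corrected inhibition above about 35%, with an unprinted fluorescence ratio check between 0.5 and 1.5, limit read from the data, passing the limit was not always enough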
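Material: human Csn5 produced in HEK293T cells; Input: enzyme 0.24 nM; Reagent: SCFSkp2-Nedd8OG substrate at 10 nM final; Dosing: 12.5 µM compound; Incubation: 90 min reaction at room temperature; Detection: fluorescence polarization of the substrate; Evaluation: % inhibition of substrate cleavage by Csn5; Control set: substrate-only high control, full reaction low control.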
HNF4A DNA FP – change in binding of human HNF4 alpha to DNA; 360,000 tested, 0.3% active; HNF4a-FITC DNA binding, fluorescence polarization, 1 h; activity change, % at 10 µM; P41235; in the data active = activity change above about 30%, passing the limit was not always enough
TPT1 inh confirm – TPT1 (C. albicans) inhibition, confirmation; shares compounds with TPT1 inh; recombinant caTPT1, fluorescence polarization, RNase T1 coupled; inhibition, % at 5 µM; 2,400 tested, 74% active; AID 2149;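 active = inhibition above the primary screen limit, the mean inhibition of all tested compounds plus 3 SD, cut at about 25% in these data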
RNase T1 inh – RNase T1 inhibition in TPT1 counter-screen; shares compounds with TPT1 inh; RNase T1 cleavage, fluorescence polarization, 1536-well; inhibition, % at 5 µM; 2,400 tested, 83% active;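 active = inhibition above the solvent-only control well mean plus 3 SD, limit set per screening run, cut at about 23% in these data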;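 note: inhibitors block cleavage so intact labeled substrate keeps polarization high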
Target sequence (P00651 whole entry, looked up): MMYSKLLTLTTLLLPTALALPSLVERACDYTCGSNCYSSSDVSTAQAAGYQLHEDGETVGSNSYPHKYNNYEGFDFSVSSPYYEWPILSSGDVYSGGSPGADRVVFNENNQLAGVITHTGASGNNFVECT
IDE inh confirm – cellular human IDE inhibition, confirmation; shares compounds with IDE inh; HEK cells, FAbetaB cleavage, fluorescence polarization; inhibition, % at 5.59 µM; 1,200 tested, 51% active;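 active = mean inhibition across triplicate wells above the cutoff set by the earlier primary insulin-degrading enzyme screen, cut at about 16% in these data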
HEK cytotox – kills HEK cells in IDE inhibitor counter-screen | 1,200 tested, 28% active | shares compounds with IDE inh | inhibition, % at 5.59 µM | HEK293 cytotoxicity, ATP luminescence | AID 449730; in the data active = inhibition above about 22%
A number is an active result; . = inactive; / = not tested or not shown; + = active, no number. In the library only some 1.7% were active in any assay of this set; here they are far more common.

SMILES	TPT1 inh	IDE act	Rpn11 inh	IDE inh	CSN deneddyl inh	HNF4A DNA FP	TPT1 inh confirm	RNase T1 inh	IDE inh confirm	HEK cytotox
CCN1C(=O)/C(=C/c2ccc(N3CCCC3)cc2)NC1=S	150.1	.	/	123.8	.	.	153.8	141.9	157.6	22.6
CN(C)CCNC(=O)c1ccc2c(=O)n(Cc3ccc(Cl)cc3)c(=S)[nH]c2c1	.	.	.	.	.	.	/	/	/	/
CCN(CC)C(=O)c1ccc(/C=C/c2c[nH]c3ccccc23)[n+](C)c1	102.6	.	/	22.0	.	.	109.8	111.7	21.1	.
O=C(NN1C(=O)/C(=C/c2ccc(O)cc2)SC1=S)c1cccc(O)c1	71	.	/	144	.	107	67	72	104	.
CC1SCC(=O)N(CC(=O)NCCc2ccccc2)C1=O (configuration not stated)	.	.	.	.	.	.	/	/	/	/
CN1CCS/C1=C/C=C1\SC(=S)N(CC(=O)O)C1=O	168.8	.	/	59.8	.	.	180.2	166.8	74.6	.
O=C(c1cnc(N2CCN(c3ccccn3)CC2)c2ccccc12)N1CCN(c2cccc(Cl)c2)CC1	.	.	.	.	.	.	/	/	/	/
Cc1ccc(C(=O)N/C(=C/c2ccco2)C(=O)N2CCCCC2)cc1	.	.	.	.	.	.	/	/	/	/
NS(=O)(=O)c1ccc(CCNC(=O)CSc2nnc3ccccn23)cc1	.	.	.	.	.	.	/	/	/	/
Oc1sc(C=Nc2ccccc2)c2ccccc12	119	.	/	26	.	.	105	104	30	.
O=C(N/N=C/c1c(O)n(-c2ccc(Cl)cn2)c(=O)c2ccccc12)c1ccncc1	130	.	/	22	.	72	154	143	38	.
CC(C)/C=C1\CC/C(=C\c2ccc(N(C)C)cc2)C1=O	121	.	/	68	.	.	121	118	144	.
CCOC(=O)C1C(=O)NC(SCC(N)=O)=C(C#N)C1c1ccccc1OCC (configuration not stated)	70	.	/	37	43	99	68	78	31	.
O=C(N/N=C/c1cc(Br)ccc1O)c1ccncc1	.	.	.	.	.	.	/	/	/	/
COc1cccc(C2=CC(c3ccc(N(C)C)cc3)n3nnnc3N2)c1 (configuration not stated)	28	.	.	44	.	.	.	.	37	39
Cc1nn(CCO)c2ncc(C(=O)c3cc(F)ccc3O)cc12	.	.	.	.	.	.	/	/	/	/
N#C/C(=C\c1ccc(N2CCOCC2)o1)C(=O)Nc1ccc(O)cc1	+	/	/	59	.	.	194	176	66	.
CCN(CC)c1ccc(/C=C2\C(=N)N3N=C(CC(=O)N4CCOCC4)SC3=NC2=O)cc1	137.1	.	/	19.9	.	.	173.8	164.1	36.5	.
Oc1sc(C=Nc2ccc(F)cc2)c2ccccc12	128	.	/	18	.	36	110	109	34	.
C[C@@H]1CN([C@@H](C)CO)S(=O)(=O)c2ccc(Br)cc2O[C@H]1CN(C)C(=O)C1CCCCC1	/	/	.	/	.	.	/	/	/	/
COc1cc(N2CCCC2)c(OC)cc1/C=C1/NC(=S)NC1=O	131	.	/	118	.	.	138	129	150	.
CCCN1C(=O)/C(=C/c2ccc(N3CCCC3)c(C)c2)NC1=S	134	.	/	95	.	.	139	130	128	27
O=c1[nH]c2ccccc2nc1/C=C(\O)c1cccs1	70.5	.	.	47.4	.	.	117.2	113.8	74.5	.
Cc1cc(/C=C2/C(=O)N(C)C(=S)N2C)ccc1N1CCCC1	159	.	/	26	.	.	155	142	51	.
Cc1ccc(NC(=O)C(=O)NN=C2CCCC2)cc1C	.	.	.	.	.	.	/	/	/	/
SMILES	TPT1 inh	IDE act	Rpn11 inh	IDE inh	CSN deneddyl inh	HNF4A DNA FP	TPT1 inh confirm	RNase T1 inh	IDE inh confirm	HEK cytotox
CCCNC(=O)Cn1c(=O)/c(=C\c2ccc(-c3ccc([N+](=O)[O-])cc3)o2)s/c1=C\C(=O)C(C)(C)C	108.5	.	/	20.5	.	.	99.0	98.6	77.3	.
CN(C(=O)CSc1nnn(C)n1)c1ccccc1	.	.	.	.	.	.	/	/	/	/
Cc1ccc(OCC(=O)Nc2cccc3nsnc23)c(C)c1	.	.	.	.	.	.	/	/	/	/
CCN(CC)CCNC(=O)CS(=O)Cc1nc(-c2ccc(Cl)cc2)oc1C (configuration not stated)	.	.	.	.	.	.	/	/	/	/
COc1ccc2cc(/C=C/C(=O)c3ccco3)c(Cl)nc2c1	.	/	/	.	/	/	/	/	/	/
COc1ccc2c(c1)O[C@H](c1ccc3c(c1)OCO3)[C@@H](OC(=O)N[C@H](C)C1CCCCC1)C2=O	.	/	/	.	/	/	/	/	/	/
COc1ccc(CNc2oc(-c3cccc4ccccc34)nc2P(=O)(OC)OC)cc1	.	.	.	.	.	.	/	/	/	/
COc1cc2c(c(O)c1OC)C1Cc3ccc(OC)c(OC)c3CN1CC2 (configuration not stated)	/	/	.	/	.	.	/	/	/	/
CC(Nc1nc(-c2ccc(F)cc2)cs1)c1nc2cc(Cl)c(Cl)cc2n1CCCO (configuration not stated)	.	.	.	.	.	.	/	/	/	/
COc1ccc(NC(=O)/C(C#N)=C\c2ccc(N3CCOCC3)o2)cc1	+	.	/	126	.	.	198	177	145	.
Cc1ccc(-c2csc3nc[nH]c(=O)c23)cc1	.	.	.	.	.	.	/	/	/	/
COc1ccc(N2CCN(C(=O)c3cn(Cc4ccccc4)nc3-c3cccnc3)CC2)cc1	/	.	.	.	.	.	/	/	/	/
CNC(=O)c1c(NC(=O)c2ccc(S(=O)(=O)N3CCCCC3C)cc2)sc2c1CCN(C)C2 (configuration not stated)	.	.	/	.	.	.	/	/	/	/
CC(=O)c1sc(N/N=C\c2ccc(Br)cc2)nc1C	71.1	.	/	36.8	.	37.6	82.0	88.1	75.8	.
COc1ccc(-c2ccc3c(N)c(C(=O)NC(C)C)sc3n2)cc1OC	.	/	.	.	.	.	/	/	/	/
CCCN1C(=O)/C(=C/c2ccc(N3CCOCC3)cc2)NC1=S	138.5	.	/	16.3	.	90.5	142.7	139.0	30.9	.
N#C/C(=C/c1ccc(N2CCOCC2)o1)c1nc2ccccc2[nH]1	180	.	/	36	.	.	164	152	26	28
C#CCOc1ccc(CNC[C@H]2O[C@@H](n3ccc(N)nc3=O)[C@H](O)[C@@H]2O)cc1	/	/	.	/	.	.	/	/	/	/
